Key:
[1] = test system: HCT-15; assay: Cytotoxicity against human HCT15 cells after 48 hrs by sulforhodamine B assay; format: functional, cell-based; conditions: HCT-15, 48 h
Method in brief: (§1)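 Sulforhodamine B assay on NCI-sourced cells in RPMI-1640/10% FCS, seeded at 1×10^5 cells/ml and left 24 h, then serial dilutions of 2×10^-2 M DMSO stocks in gentamycin medium added for 48 h (37 °C, 5% CO2). Cells fixed with cold TCA, SRB dye dissolved in Tris pH 10.4, OD read at 540 nm. IC50 is the concentration inhibiting 50% of cell viability.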

[2] = test system: A549; assay: Cytotoxicity against human A549 cells after 48 hrs by sulforhodamine B assay; format: functional, cell-based; conditions: A549, 48 h; method in brief: as §1
[3] = test system: HeLa; assay: Cytotoxicity against human HeLa cells after 48 hrs by sulforhodamine B assay; format: functional, cell-based
[4] = test system: THP-1; assay: Cytotoxicity against human THP1 cells assessed as cell growth inhibition at 100 uM after 48 hrs by sulforhodamine B assay; format: functional; conditions: THP-1, 48 h, read-out: GI
Method in brief: (§2)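 Cell lines from NCI, grown in RPMI-1640 (2 mM glutamine, pH 7.4, 10% fetal calf serum, penicillin) at 37 °C, 5% CO2, 90% RH, viability >98% by trypan blue. 1×10^5 cells/ml seeded, grown 24 h, then compound added at 10 or 100 µM (DMSO stocks diluted in medium with gentamycin) for 48 h. TCA fixation, SRB staining, OD 540 nm; % growth inhibition versus untreated growth, blank-subtracted.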

[5] = test system: A549; assay: Cytotoxicity against human A549 cells assessed as cell growth inhibition at 10 uM after 48 hrs by sulforhodamine B assay; format: functional; conditions: A549, 48 h, read-out: GI; method in brief: as §2
[6] = test system: THP-1; assay: Cytotoxicity against human THP1 cells assessed as cell growth inhibition at 10 uM after 48 hrs by sulforhodamine B assay; format: functional; conditions: THP-1, 48 h, read-out: GI; method in brief: as §2
[7] = test system: A549; assay: Cytotoxicity against human A549 cells assessed as cell growth inhibition at 100 uM after 48 hrs by sulforhodamine B assay; format: functional; conditions: A549, 48 h, read-out: GI; method in brief: as §2
[8] = test system: HEp-2; assay: Cytotoxicity against human Hep2 cells assessed as cell growth inhibition at 100 uM after 48 hrs by sulforhodamine B assay; format: functional; conditions: HEp-2, 48 h, read-out: GI; method in brief: as §2
[9] = test system: PC-3; assay: Cytotoxicity against human PC3 cells after 48 hrs by sulforhodamine B assay; format: functional, cell-based; conditions: PC-3, 48 h
[10] = test system: HCT-15; assay: Cytotoxicity against human HCT15 cells assessed as cell growth inhibition at 10 uM after 48 hrs by sulforhodamine B assay; format: functional; conditions: HCT-15, 48 h, read-out: GI; method in brief: as §2
[11] = test system: HCT-15; assay: Cytotoxicity against human HCT15 cells assessed as cell growth inhibition at 100 uM after 48 hrs by sulforhodamine B assay; format: functional; conditions: HCT-15, 48 h, read-out: GI; method in brief: as §2
[12] = test system: HEp-2; assay: Cytotoxicity against human Hep2 cells assessed as cell growth inhibition at 10 uM after 48 hrs by sulforhodamine B assay; format: functional; conditions: HEp-2, 48 h, read-out: GI; method in brief: as §2
[13] = test system: THP-1; assay: Cytotoxicity against human THP1 cells after 48 hrs by sulforhodamine B assay; format: functional, cell-based; conditions: THP-1, 48 h; method in brief: as §1
[14] = test system: COLO 205; assay: Cytotoxicity against human COLO205 cells after 48 hrs by sulforhodamine B assay; format: functional, cell-based; conditions: COLO 205, 48 h
[15] = test system: THP-1; assay: Cytotoxicity against human THP1 cells assessed as cell growth inhibition at 1 uM after 48 hrs by sulforhodamine B assay; format: functional; conditions: THP-1, 48 h, read-out: GI
[16] = test system: A549; assay: Cytotoxicity against human A549 cells assessed as cell growth inhibition at 1 uM after 48 hrs by sulforhodamine B assay; format: functional; conditions: A549, 48 h, read-out: GI
[17] = test system: HCT-15; assay: Cytotoxicity against human HCT15 cells assessed as cell growth inhibition at 1 uM after 48 hrs by sulforhodamine B assay; format: functional; conditions: HCT-15, 48 h, read-out: GI
Method in brief: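 NCI-sourced cells in RPMI-1640 (2 mM glutamine, 10% FCS, penicillin), >98% trypan-blue viable, seeded at 1 × 10^5 cells/ml and grown 24 h (37 °C, 5% CO2). DMSO stocks diluted in medium with gentamycin; 48 h exposure. TCA fixation 1 h at 4 °C, 0.4% SRB stain 30 min, dye dissolved in Tris pH 10.4, OD 540 nm. Blank-subtracted; inhibition relative to untreated growth (100%).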

[18] = test system: HEp-2; assay: Cytotoxicity against human Hep2 cells assessed as cell growth inhibition at 1 uM after 48 hrs by sulforhodamine B assay; format: functional; conditions: HEp-2, 48 h, read-out: GI

Compound O=C1C(=O)N(CCCBr)c2ccccc21 has an IC50 [1] of 13.8 µM, an IC50 [2] of over 100 µM and an IC50 [3] of 7.77 µM. For the same compound, the inhibition of growth at 100 µM [4] was 95%, the inhibition of growth at 10 µM [5] was 0% and the inhibition of growth at 10 µM [6] was 80%. The inhibition of growth at 100 µM [7] was 37%, the inhibition of growth at 100 µM [8] was 93% and the IC50 [9] was 15.3 µM. It also gave an inhibition of growth at 10 µM [10] of 59%, an inhibition of growth at 100 µM [11] of 93% and an inhibition of growth at 10 µM [12] of 36%. It also gave an IC50 [13] of over 100 µM and an IC50 [14] of over 100 µM.

Work on O=C1C(=O)N(CCCCBr)c2ccccc21 yielded an IC50 [1] of 11.8 µM, an IC50 [2] of over 100 µM and an IC50 [3] of 4.57 µM. For the same compound, the inhibition of growth at 100 µM [4] was 90%, the inhibition of growth at 10 µM [5] was 30% and the inhibition of growth at 10 µM [6] was 90%. For the same compound, the inhibition of growth at 100 µM [7] was 49%, the inhibition of growth at 100 µM [8] was 68% and the IC50 [9] was 10.9 µM. For the same compound, the inhibition of growth at 10 µM [10] was 62%, the inhibition of growth at 100 µM [11] was 88% and the inhibition of growth at 10 µM [12] was 33%. For the same compound, the IC50 [13] was 12.4 µM and the IC50 [14] was 54.2 µM.

O=C1C(=O)N(CCCCCBr)c2ccccc21 gave an IC50 [1] of 8.46 µM, an IC50 [2] of over 100 µM and an IC50 [3] of 5.49 µM. The inhibition of growth at 100 µM [4] was 91%, the inhibition of growth at 10 µM [5] was 0% and the inhibition of growth at 10 µM [6] was 85%. The inhibition of growth at 100 µM [7] was 40%, the inhibition of growth at 100 µM [8] was 81% and the IC50 [9] was 11.5 µM. It also gave an inhibition of growth at 10 µM [10] of 62%, an inhibition of growth at 100 µM [11] of 91% and an inhibition of growth at 10 µM [12] of 40%. The IC50 [13] was 42.3 µM and the IC50 [14] was over 100 µM.

Compound O=C1C(=O)N(CCCCCCBr)c2ccccc21 has an IC50 [1] of 12.4 µM, an IC50 [2] of over 100 µM and an IC50 [3] of 12 µM. It also gave an inhibition of growth at 100 µM [4] of 93%, an inhibition of growth at 10 µM [5] of 0% and an inhibition of growth at 10 µM [6] of 94%. For the same compound, the inhibition of growth at 100 µM [7] was 53%, the inhibition of growth at 100 µM [8] was 86% and the IC50 [9] was 11.7 µM. The inhibition of growth at 10 µM [10] was 67%, the inhibition of growth at 100 µM [11] was 95% and the inhibition of growth at 10 µM [12] was 48%. For the same compound, the IC50 [13] was 26.5 µM and the IC50 [14] was over 100 µM.

With O=C1C(=O)N(CCN2C(=O)c3ccccc3C2=O)c2ccccc21 the inhibition of growth at 100 µM [4] was 96%, the inhibition of growth at 10 µM [5] was 18% and the inhibition of growth at 10 µM [6] was 9%. It also gave an inhibition of growth at 100 µM [7] of 43%, an inhibition of growth at 100 µM [8] of 68% and an inhibition of growth at 10 µM [10] of 3%. For the same compound, the inhibition of growth at 100 µM [11] was 86% and the inhibition of growth at 10 µM [12] was 10%.

O=C1C(=O)N(CCCN2C(=O)c3ccccc3C2=O)c2ccccc21 was tested, and the inhibition of growth at 100 µM [4] was 96%, the inhibition of growth at 10 µM [5] was 0% and the inhibition of growth at 10 µM [6] was 8%. For the same compound, the inhibition of growth at 100 µM [7] was 1%, the inhibition of growth at 100 µM [8] was 30% and the inhibition of growth at 10 µM [10] was 1%. It also gave an inhibition of growth at 100 µM [11] of 58% and an inhibition of growth at 10 µM [12] of 11%.

In the case of O=C1C(=O)N(CCCCN2C(=O)c3ccccc3C2=O)c2ccccc21, the inhibition of growth at 100 µM [4] is reported as 92%, the inhibition of growth at 10 µM [5] is reported as 0% and the inhibition of growth at 10 µM [6] is reported as 44%. For the same compound, the inhibition of growth at 100 µM [7] was 36%, the inhibition of growth at 100 µM [8] was 73% and the inhibition of growth at 10 µM [10] was 4%. The inhibition of growth at 100 µM [11] was 89% and the inhibition of growth at 10 µM [12] was 15%.

In the case of O=C1C(=O)N(CCCCCN2C(=O)c3ccccc3C2=O)c2ccccc21, the inhibition of growth at 100 µM [4] is reported as 93%, the inhibition of growth at 10 µM [5] is reported as 4% and the inhibition of growth at 10 µM [6] is reported as 60%. For the same compound, the inhibition of growth at 100 µM [7] was 36%, the inhibition of growth at 100 µM [8] was 85% and the inhibition of growth at 10 µM [10] was 9%. For the same compound, the inhibition of growth at 100 µM [11] was 97% and the inhibition of growth at 10 µM [12] was 10%.

O=C1C(=O)N(CCCCCCN2C(=O)c3ccccc3C2=O)c2ccccc21 showed an IC50 [1] of 9.73 µM, an IC50 [2] of over 100 µM and an IC50 [3] of 8.82 µM. The inhibition of growth at 100 µM [4] was 95%, the inhibition of growth at 10 µM [5] was 0% and the inhibition of growth at 10 µM [6] was 96%. For the same compound, the inhibition of growth at 100 µM [7] was 14%, the inhibition of growth at 100 µM [8] was 90% and the IC50 [9] was 12.8 µM. For the same compound, the inhibition of growth at 10 µM [10] was 49%, the inhibition of growth at 100 µM [11] was 91% and the inhibition of growth at 10 µM [12] was 39%. For the same compound, the IC50 [13] was over 100 µM and the IC50 [14] was over 100 µM.

In the case of O=C1C(=O)N(CCBr)c2ccccc21, the inhibition of growth at 100 µM [4] is reported as 96%, the inhibition of growth at 10 µM [5] is reported as 38% and the inhibition of growth at 10 µM [6] is reported as 14%. It also gave an inhibition of growth at 100 µM [7] of 44%, an inhibition of growth at 100 µM [8] of 71% and an inhibition of growth at 10 µM [10] of 4%. It also gave an inhibition of growth at 100 µM [11] of 89% and an inhibition of growth at 10 µM [12] of 14%.

In the case of COc1cccc2c1C(=O)c1c(O)c3c(c(O)c1C2=O)C[C@@](O)(C(=O)CO)C[C@@H]3O[C@H]1C[C@H](N)[C@H](O)[C@H](C)O1 [DOXORUBICIN], the inhibition of growth at 1 µM [15] is reported as 96% and the inhibition of growth at 1 µM [16] is reported as 55%.

With O=c1[nH]cc(F)c(=O)[nH]1 [FLUOROURACIL] the inhibition of growth at 1 µM [17] was 31%.

In the case of CO[C@@]12[C@H](COC(N)=O)C3=C(C(=O)C(C)=C(N)C3=O)N1C[C@@H]1N[C@@H]12 [MITOMYCIN], the inhibition of growth at 1 µM [18] is reported as 31%.
